Data as given in ChEMBL document CHEMBL1150660, “Lignans isolated from valerian: identification and characterization of a new olivil derivative with partial agonistic activity at A(1) adenosine receptors” (J Nat Prod, 2002).

What was measured:
[1] = target: T1, Adenosine receptor A1 (Rattus norvegicus) (UniProt P25099); test: Agonist activity at adenosine A1 receptor in rat cortical membrane by [35S]GTPgammaS binding assay relative to control; assay type: functional, cell membranes
T1 sequence (whole entry): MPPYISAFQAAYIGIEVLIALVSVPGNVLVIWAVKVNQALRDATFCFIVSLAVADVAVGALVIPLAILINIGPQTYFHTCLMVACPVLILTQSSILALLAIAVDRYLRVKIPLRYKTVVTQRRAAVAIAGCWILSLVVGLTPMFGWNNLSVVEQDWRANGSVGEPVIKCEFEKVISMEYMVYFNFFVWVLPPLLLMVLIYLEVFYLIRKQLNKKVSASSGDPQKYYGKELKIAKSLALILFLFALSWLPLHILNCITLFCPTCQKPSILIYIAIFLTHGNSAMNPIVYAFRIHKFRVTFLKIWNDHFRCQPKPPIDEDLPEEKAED
In short: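 Rat cortical membranes (7 μg/tube) incubated 45 min at 25 °C with 0.1-0.5 nM [35S]GTPγS in 50 mM Tris-HCl pH 7.4 with 1 mM EDTA, 5 mM MgCl2, 1 mM DTT, 10 μM GDP, 100 mM NaCl, 2 IU/mL adenosine deaminase, 0.5% BSA. Nonspecific binding with 10 μM unlabeled GTPγS. Filtration, scintillation counting; stimulation expressed as percent of basal.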

[2] = target: T1, Adenosine receptor A1 (Rattus norvegicus); test: Displacement of [3H]CCPA from adenosine A1 receptor in rat brain cortical membrane at 100 uM by liquid scintillation counting; assay type: cell membranes
In short: (§1)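 Rat cortical membranes (ca. 70 μg/mL protein), pretreated with 0.2 IU/mL adenosine deaminase, incubated with [3H]CCPA in 50 mM Tris-HCl pH 7.4 for 90 min at 25 °C. Nonspecific binding with 10 μM 2-chloroadenosine. GF/B filtration, scintillation counting.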

[3] = target: Adenosine receptor A2a (Rattus norvegicus) (UniProt P30543); test: Displacement of [3H]MSX-2 from A2A receptor in rat brain striatal membrane at 100 uM by liquid scintillation counting; assay type: cell membranes
Sequence of Adenosine receptor A2a (Rattus norvegicus) (P30543 whole entry): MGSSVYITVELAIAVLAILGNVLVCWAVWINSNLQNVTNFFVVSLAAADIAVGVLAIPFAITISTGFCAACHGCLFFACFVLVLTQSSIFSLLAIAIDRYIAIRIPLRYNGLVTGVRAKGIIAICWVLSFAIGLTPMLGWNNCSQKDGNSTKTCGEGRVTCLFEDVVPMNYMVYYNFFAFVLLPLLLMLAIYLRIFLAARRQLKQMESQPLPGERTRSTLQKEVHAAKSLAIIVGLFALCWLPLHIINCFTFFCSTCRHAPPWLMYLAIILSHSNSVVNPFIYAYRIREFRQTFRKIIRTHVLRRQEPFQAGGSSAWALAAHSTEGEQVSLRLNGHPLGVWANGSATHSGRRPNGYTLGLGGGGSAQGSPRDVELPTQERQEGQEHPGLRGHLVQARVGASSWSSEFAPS
In short: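 Rat striatal membranes (ca. 70 μg/mL protein), pretreated with 0.2 IU/mL adenosine deaminase, incubated with [3H]MSX-2 in 50 mM Tris-HCl pH 7.4 for 30 min at 25 °C. Nonspecific binding with 50 μM NECA. Filtration on GF/B filters presoaked in 0.3% polyethylenimine, scintillation counting. Percent inhibition at 100 μM, n = 3.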

Adenosine receptor A1 [4] = target: T2, Adenosine receptor A1 (Rattus norvegicus, UniProt P25099); test: Agonist activity at adenosine A1 receptor in rat cortical membrane by [35S]GTPgammaS binding assay; assay type: functional, cell membranes
T2 sequence (P25099 whole entry): T1 sequence (whole entry)

Adenosine receptor A1 [5] = target: T3, Adenosine receptor A1 (Homo sapiens, UniProt P30542); test: Displacement [3H]DPCPX from of human adenosine A1 receptor at high affinity state expressed in CHO cells; assay type: cell-based
T3 sequence (P30542 whole entry): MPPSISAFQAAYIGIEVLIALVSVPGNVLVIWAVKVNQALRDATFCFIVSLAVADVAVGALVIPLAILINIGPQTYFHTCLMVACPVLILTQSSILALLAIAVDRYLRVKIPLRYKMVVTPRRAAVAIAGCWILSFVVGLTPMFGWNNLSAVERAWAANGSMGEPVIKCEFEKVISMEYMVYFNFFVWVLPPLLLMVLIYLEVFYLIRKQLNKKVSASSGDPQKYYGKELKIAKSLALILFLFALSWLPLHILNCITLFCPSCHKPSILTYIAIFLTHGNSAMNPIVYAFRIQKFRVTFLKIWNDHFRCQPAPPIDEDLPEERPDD
In short: (§2)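 CHO-hA1 membranes (20 μg/mL protein), competition against [3H]DPCPX with or without 100 μM GTP. Incubation in 50 mM Tris-HCl pH 7.4, 90 min at 25 °C, after adenosine deaminase pretreatment. Nonspecific binding with 10 μM DPCPX. GF/B filtration, scintillation counting. Ki values for high- and low-affinity states taken from the biphasic curve without GTP.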

Adenosine receptor A1 [6] = target: T2, Adenosine receptor A1; test: Displacement of [3H]CCPA from adenosine A1 receptor in rat brain cortical membrane by liquid scintillation counting; assay type: cell membranes; in short: as §1
Adenosine receptor A1 [7] = target: T3, Adenosine receptor A1; test: Displacement [3H]DPCPX from of human adenosine A1 receptor at low affinity state expressed in CHO cells; assay type: cell-based; in short: as §2
Adenosine receptor A1 [8] = target: T3, Adenosine receptor A1; test: Displacement [3H]DPCPX from of human adenosine A1 receptor expressed in CHO cells in presence of GTP; assay type: cell-based; in short: as §2
Rattus norvegicus = organism: Rattus norvegicus; test: Displacement of [3H]flunitrazepam from GABAA receptor in rat brain cortical membrane at 10 uM; assay type: cell membranes

| SMILES | Activity [1] [%] | inhibition [2] [%] | inhibition [3] [%] | other results |
| --- | --- | --- | --- | --- |
| OC[C@H]1O[C@@H](n2cnc3c(NC4CCCC4)ncnc32)[C@H](O)[C@@H]1O | 193 |  |  |  |
| COc1cc([C@H]2OC[C@H](Cc3ccc(O[C@@H]4O[C@H](CO)[C@@H](O)[C@H](O)[C@H]4O)c(OC)c3)[C@]2(O)CO)ccc1O |  | 29 | 11 |  |
| Cn1c(=O)c2c(ncn2C)n(C)c1=O |  |  | 58 |  |
| COc1cc([C@H]2OC[C@](O)(Cc3ccc(O[C@@H]4O[C@H](CO)[C@@H](O)[C@H](O)[C@H]4O)c(OC)c3)[C@@H]2COC[C@H]2O[C@@](CO)(O[C@H]3O[C@H](CO)[C@@H](O)[C@H](O)[C@H]3O)[C@@H](O)[C@@H]2O)ccc1O | 126 | 80 | 49 | EC50 (Adenosine receptor A1 [4]): 3.98 µM; Ki (Adenosine receptor A1 [5]): 0.026 µM; Ki (Adenosine receptor A1 [6]): 5.28 µM; Ki (Adenosine receptor A1 [7]): 23.6 µM; Ki (Adenosine receptor A1 [8]): 31 µM |
| COc1cc([C@H]2OC[C@](O)(Cc3ccc(O[C@@H]4O[C@H](CO)[C@@H](O)[C@H](O)[C@H]4O)c(OC)c3)[C@]2(O)CO)ccc1O |  | 29 | 0 |  |
| COc1cc([C@H]2OC[C@H]3[C@@H]2CO[C@@H]3c2ccc(O[C@@H]3O[C@H](CO)[C@@H](O)[C@H](O)[C@H]3O)c(OC)c2)ccc1O[C@@H]1O[C@H](CO)[C@@H](O)[C@H](O)[C@H]1O |  |  |  | Activity (Rattus norvegicus): 23% |
